Laboratory results reported in ChEMBL document CHEMBL1649563, “Nukacin ISK-1, a bacteriostatic lantibiotic” (2009).
In brackets after ≈: the same amount, converted by molar mass. Activity calls are given as the source filed them. The rule behind the calls is not given here.

Experiments:
[1] = system: Bacillus subtilis; experiment: Antibacterial activity against Bacillus subtilis JCM 1465 assessed as detachment of plasma membrane from cell wall by microscopy; type: functional, organism-based
Summary of the method: (§1)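 B. subtilis JCM 1465T treated at 10× MIC for 90 min against an untreated control, then prepared for transmission electron microscopy. Longitudinal and cross sections examined.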

[2] = system: Bacillus subtilis; experiment: Antibacterial activity against Bacillus subtilis JCM 1465; type: functional
Summary of the method: (§2)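 Spot-on-lawn method against each indicator strain, giving MIC. Activity determined at least twice per lantibiotic.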

[3] = system: Micrococcus luteus; experiment: Antibacterial activity against Micrococcus luteus IFO 12708; type: functional; summary of the method: as §2
[4] = system: Listeria innocua; experiment: Antibacterial activity against Listeria innocua ATCC 33090; type: functional; summary of the method: as §2
[5] = system: Lactococcus lactis; experiment: Antibacterial activity against Lactococcus lactis ATCC 19435; type: functional; summary of the method: as §2
[6] = system: Enterococcus faecalis; experiment: Antibacterial activity against Enterococcus faecalis TUA 1344L; type: functional; summary of the method: as §2
[7] = system: Lactiplantibacillus plantarum; experiment: Antibacterial activity against Lactobacillus plantarum ATCC 14617; type: functional; conditions: ATCC 14917, in the assay text read “ATCC 14917” for “ATCC 14617”; summary of the method: as §2
[8] = system: Lactobacillus sakei; experiment: Antibacterial activity against Lactobacillus sakei JCM 1157; type: functional; conditions: Latilactobacillus sakei; summary of the method: as §2
[9] = system: Staphylococcus carnosus; experiment: Antibacterial activity against Staphylococcus carnosus TM300; type: functional; summary of the method: as §2
[10] = system: Cell membrane; experiment: Binding affinity to cell membrane of Bacillus subtilis JCM 1465 assessed as dissipation of nisin A-induced membrane potential
[11] = system: Bacillus subtilis; experiment: Antibacterial activity against Bacillus subtilis JCM 1465 assessed as induction of pore formation-associated efflux of ATP by fluorescence assay; type: functional, organism-based
Summary of the method: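 ATP efflux from B. subtilis JCM 1465T cells treated with lantibiotic at 10× MIC, detected with a Lucifer-HS ATP detection kit. Run twice, representative data shown.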

[12] = system: Bacillus subtilis; experiment: Antibacterial activity against Bacillus subtilis JCM 1465 assessed as induction of pore formation-associated efflux of K+ ion by fluorescence assay; type: functional, organism-based
Summary of the method: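 K+ efflux from B. subtilis JCM 1465T cells exposed to lantibiotic at 10× MIC, measured with potassium-binding benzofuran isophthalate-AM (PBFI). Expressed relative to total K+ released after adding 1 μM nisin (100%). Run twice.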

[13] = system: Bacillus subtilis; experiment: Antibacterial activity against Bacillus subtilis JCM 1465 assessed as single arrangement of initial stage of septal orientation by microscopy; type: functional, organism-based; summary of the method: as §1
[14] = system: Bacillus subtilis; experiment: Antibacterial activity against Bacillus subtilis JCM 1465 assessed as decrease in bacterial cell wall thickness by microscopy; type: functional, organism-based; summary of the method: as §1
[15] = system: Lactobacillus sakei; experiment: Bacteriostatic against Lactobacillus sakei JCM 1157 assessed as decrease in cell viability after 24 hrs by turbidity assay; type: functional; conditions: Latilactobacillus sakei
[16] = system: Lactobacillus sakei; experiment: Bacteriostatic against Lactobacillus sakei JCM 1157 assessed as lysis of cell after 24 hrs by spectrophotometry; type: functional; conditions: Latilactobacillus sakei
[17] = system: Bacillus subtilis; experiment: Antibacterial activity against Bacillus subtilis JCM 1465 assessed as dissipation of membrane potential by fluorescence assay; type: functional, organism-based

Row | MIC [2] | MIC [3] | MIC [4] | MIC [5] | MIC [6] | MIC [8] | MIC [9] | Activity [10] | Compound | Activity [1] | MIC [7] | Activity [11] | Activity [12] | Activity [13] | Activity [14] | Activity [15] | Activity [16] | Activity [17]
1 | 0.008 µM (≈ 0.0277 µg/mL) | 0.032 µM (≈ 0.111 µg/mL) | 0.065 µM (≈ 0.225 µg/mL) | 0.065 µM (≈ 0.225 µg/mL) | 0.26 µM (≈ 0.902 µg/mL) | 0.008 µM (≈ 0.0277 µg/mL) | 0.016 µM (≈ 0.0555 µg/mL) | Active | C=C(NC(=O)[C@@H](NC(=O)[C@H](Cc1cnc[nH]1)NC(=O)[C@@H](NC(=O)[C@H](CO)NC(=O)[C@@H]1CSC(C)[C@@H]2NC(=O)[C@H](C)NC(=O)[C@@H](NC(=O)N(CCCCN)C(=O)[C@H](CCCCN)NC(=O)[C@@H](CCSC)NC(=O)[C@H](CC(N)=O)NC(=O)[C@@H]3CSC(C)[C@H](NC(=O)[C@H](CCCCN)NC(=O)[C@@H]4CSC(C)[C@H](NC(=O)[C@@H]5CSC[C@H](NC(=O)/C(=C/C)NC(=O)[C@@H](N)[C@@H](C)CC)C(=O)N[C@@H](CC(C)C)C(=O)NC(=C)C(=O)N[C@@H](CC(C)C)C(=O)N5)C(=O)N5CCC[C@H]5C(=O)NCC(=O)N4)C(=O)NCC(=O)N[C@@H](C)C(=O)N[C@@H](CC(C)C)C(=O)N[C@H](CCSC)C(=O)NCC(=O)N3)C(C)SC[C@H](NC2=O)C(=O)N[C@@H](Cc2cnc[nH]2)C(=O)N1)[C@@H](C)CC)C(C)C)C(=O)N[C@@H](CCCCN)C(=O)O (stereo partly specified) | Active | 1.04 µM (≈ 3.61 µg/mL) | Active | Active | – | – | – | – | –
2 | 0.26 µM (≈ 0.769 µg/mL) | 2.08 µM (≈ 6.16 µg/mL) | 16.6 µM (≈ 49.2 µg/mL) | 0.52 µM (≈ 1.54 µg/mL) | 4.16 µM (≈ 12.3 µg/mL) | 0.26 µM (≈ 0.769 µg/mL) | 0.26 µM (≈ 0.769 µg/mL) | – | C/C=C1\NC(=O)[C@H](Cc2ccccc2)NC(=O)[C@H](C(C)C)NC(=O)[C@H](Cc2ccccc2)NC(=O)[C@H](CCC(N)=O)NC(=O)[C@H](Cc2ccccc2)NC(=O)[C@@H]2CSC[C@@H](C(=O)N[C@@H](CO)C(=O)O)NC(=O)[C@H](CSC[C@@H]3NC(=O)[C@H](C(C)C)NC(=O)[C@@H](NC(=O)[C@@H]4CCCN4C(=O)[C@@H](NC(=O)[C@@H](NC(=O)CNC(=O)[C@H](CO)NC(=O)[C@H](CCCCN)NC(=O)[C@H](CCCCN)NC(=O)[C@@H](N)CCCCN)C(C)C)[C@@H](C)CC)[C@H](C)SC[C@H](NC(=O)[C@H](CC(=O)O)NC(=O)[C@H](Cc4cnc[nH]4)NC3=O)C(=O)N[C@@H](Cc3cnc[nH]3)C(=O)N[C@@H](CCSC)C(=O)N[C@@H](CC(N)=O)C(=O)N2)NC1=O | – | – | inactive | inactive | Active | Active | Active | Active | inactive
